Source: PMC5563258 (Journal of medicinal chemistry, 2017)

Key:
D3R [1] = molecular target: T1, D3R (Homo sapiens, UniProt P35462); conditions: BRET assay; cited from earlier work
D3R [2] = molecular target: T1, D3R; assay: Go BRET activation assay; format: cell-based; conditions: for Functional efficacy class: Go BRET activation assay, Figure 1
D3R [3] = molecular target: T1, D3R; assay: β-arrestin recruitment assay; format: cell-based; conditions: Figure 2
Method in brief: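 HEK293T cells were transiently transfected (polyethylenimine) with D3R–Rluc8 (C-terminal), mVenus–β-arrestin 2 (N-terminal) and GRK2, and assayed ~48 h later. Cells in PBS + 5 mM glucose got coelenterazine H (5 µM) for 8 min, then test compound (final 10 pM–100 µM). BRET1 (510–540/485 nm) was read at 30 min, normalized to vehicle (0%) and dopamine (100%), and fitted sigmoidally.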

[4] = dogs; cited from earlier work

T1 sequence (P35462 whole entry): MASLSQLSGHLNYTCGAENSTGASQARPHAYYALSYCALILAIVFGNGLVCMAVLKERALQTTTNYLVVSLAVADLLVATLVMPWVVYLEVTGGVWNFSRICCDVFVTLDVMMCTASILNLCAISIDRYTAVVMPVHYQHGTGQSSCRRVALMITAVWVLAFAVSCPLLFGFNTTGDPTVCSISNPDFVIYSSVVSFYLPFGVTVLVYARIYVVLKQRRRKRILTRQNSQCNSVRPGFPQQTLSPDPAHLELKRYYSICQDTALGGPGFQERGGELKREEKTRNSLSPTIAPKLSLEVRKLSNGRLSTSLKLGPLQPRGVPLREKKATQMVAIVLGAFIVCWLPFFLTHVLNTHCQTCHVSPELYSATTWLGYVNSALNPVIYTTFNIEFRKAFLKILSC

| SMILES | Functional efficacy class (D3R [2]) | Functional efficacy class (D3R [3]) | also measured |
| --- | --- | --- | --- |
| Clc1cccc(N2CCNCC2)c1Cl [2,3-diCl-phenylpiperazine, 1-(2,3-dichlorophenyl)piperazine] |  |  | Emax (% of dopamine efficacy) (D3R [1]): 57.3% |
| O=C(NCC[C@H](O)CN1CCN(c2cccc(Cl)c2Cl)CC1)c1cnc2ccccc2c1 [(S)-4, (S)-N-(4-(4-(2,3-Dichlorophenyl)piperazin-1-yl)-3-hydroxybutyl)quinoline-3-carboxamide] | partial agonists | partial agonists |  |
| CC[C@H](O)CN1CCN(c2cccc(Cl)c2Cl)CC1 [(S)-6, (S)-1-(4-(2,3-Dichlorophenyl)piperazin-1-yl)butan-2-ol] | partial agonists | partial agonists |  |
| O=C(NCC[C@@H](O)CN1CCN(c2cccc(Cl)c2Cl)CC1)c1cc2ccccc2[nH]1 [(R)-9] |  | antagonists |  |
| O=C(NCC[C@@H](O)CN1CCN(c2cccc(Cl)c2Cl)CC1)c1cnc2ccccc2c1 [(R)-4, (R)-N-(4-(4-(2,3-Dichlorophenyl)piperazin-1-yl)-3-hydroxybutyl)quinoline-3-carboxamide] |  | antagonists |  |
| O=C(NCCCCN1CCN(c2cccc(Cl)c2Cl)CC1)c1cc2ccccc2[nH]1 [Compound 10] |  |  | Emax (D3R [2]; HEK-293T, read-out: Emax (% of dopamine efficacy)): 16% |
| O=C(NCC[C@H](O)CN1CCN(c2cccc(Cl)c2Cl)CC1)c1cc2ccccc2[nH]1 [(S)-9] | partial agonists | partial agonists |  |
| Cc1ncoc1-c1nnc(SCCCN2CC3CC3(c3ccc(C(F)(F)F)cc3F)C2)n1C (centres unmarked) [GSK598,809, 1-(2-fluoro-4-trifluoromethyl-phenyl)-3-{3-[4-methyl-5-(4-methyl-oxazol-5-yl)-4H-[1,2,4]triazol-3-ylsulfanyl]-propyl}-3-aza-bicyclo[3.1.0]hexane] |  |  | Effect on cocaine-mediated increases in blood pressure and heart rate [4]: potentiate cocaine-mediated increases in blood pressure and heart rate |
